20 compounds from ChEMBL document CHEMBL4177692, “Synthesis and antidepressant activity of a series of arylalkanol and aralkyl piperazine derivatives targeting SSRI/5-HT1A/5-HT7” (Bioorg Med Chem Lett, 2017) can be followed below.

Data set [1] concerns the target T1, 5-hydroxytryptamine receptor 1A (Homo sapiens, UniProt P08908).
T1 sequence (P08908 whole entry): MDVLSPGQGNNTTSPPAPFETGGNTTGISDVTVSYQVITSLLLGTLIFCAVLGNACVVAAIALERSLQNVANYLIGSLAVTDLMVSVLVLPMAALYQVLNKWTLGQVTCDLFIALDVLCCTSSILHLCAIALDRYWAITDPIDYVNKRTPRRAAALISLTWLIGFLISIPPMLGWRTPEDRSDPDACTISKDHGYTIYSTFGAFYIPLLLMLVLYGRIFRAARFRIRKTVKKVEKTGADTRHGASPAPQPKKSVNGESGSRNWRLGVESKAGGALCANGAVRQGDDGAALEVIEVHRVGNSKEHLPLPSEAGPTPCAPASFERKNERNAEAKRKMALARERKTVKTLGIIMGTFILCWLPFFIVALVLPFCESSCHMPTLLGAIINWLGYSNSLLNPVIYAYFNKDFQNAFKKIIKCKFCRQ
In words: Binding affinity to 5-HT1A receptor (unknown origin).

The target in data set [2] is Sodium-dependent serotonin transporter (Homo sapiens, UniProt P31645). In words: Binding affinity to SERT (unknown origin).
Sequence of Sodium-dependent serotonin transporter (Homo sapiens, UniProt P31645) (P31645 whole entry): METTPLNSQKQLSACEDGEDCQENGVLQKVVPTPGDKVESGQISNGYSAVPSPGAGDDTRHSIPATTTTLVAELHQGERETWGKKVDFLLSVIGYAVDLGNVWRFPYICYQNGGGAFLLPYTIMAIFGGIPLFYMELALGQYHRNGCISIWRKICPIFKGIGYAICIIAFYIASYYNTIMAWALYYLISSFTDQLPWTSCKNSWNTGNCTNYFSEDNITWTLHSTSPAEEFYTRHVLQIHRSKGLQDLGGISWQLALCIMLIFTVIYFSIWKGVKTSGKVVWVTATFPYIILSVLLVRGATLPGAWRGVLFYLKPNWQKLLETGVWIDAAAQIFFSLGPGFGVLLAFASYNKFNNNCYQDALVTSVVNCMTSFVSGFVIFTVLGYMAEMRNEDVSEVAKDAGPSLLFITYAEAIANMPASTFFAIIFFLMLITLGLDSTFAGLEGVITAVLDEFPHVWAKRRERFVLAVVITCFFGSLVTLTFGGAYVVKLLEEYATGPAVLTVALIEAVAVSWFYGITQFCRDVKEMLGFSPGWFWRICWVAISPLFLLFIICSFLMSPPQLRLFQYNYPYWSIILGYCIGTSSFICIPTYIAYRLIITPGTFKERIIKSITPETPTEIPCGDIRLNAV
Data set [3] concerns the target Sodium-dependent serotonin transporter (Rattus norvegicus) (UniProt P31652). In words: Inhibition of SERT in rat brain synaptosomes assessed as reduction in [3H]-5-HT uptake at 10 uM measured after 15 mins by scintillation counting method relative to control. It is filed as subcellular. The method in brief: (§1)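 The 5-HT1A assay displaced [3H]-8-OH-DPAT from HEK-293 cell membrane homogenates. The 5-HT7 assay displaced [3H]-LSD from CHO cell membrane homogenates. The SERT assay measured [3H]-5-HT uptake into rat brain synaptosomes.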

Data set [4] deals with T2, 5-hydroxytryptamine receptor 1A (Homo sapiens) (UniProt P08908).
T2 sequence (whole entry): T1 sequence (P08908 whole entry)
In words: Displacement of [3H]8-OH-DPAT from recombinant human 5-HT1A receptor expressed in HEK293 cell membranes at 10 uM measured after 60 mins by scintillation counting method. The method in brief:
as §1
On the technique in general: Displacement assays read how much labelled ligand stays bound in the presence of the test substance.

For data set [5], the target named is T3, 5-hydroxytryptamine receptor 7 (Homo sapiens, UniProt P34969). In words: Displacement of [3H]-LSD from recombinant human 5-HT7 receptor expressed in CHO cell membranes at 10 uM measured after 60 mins by scintillation counting method. The method in brief:
as §1

Data set [6] addresses T4, Sodium-dependent serotonin transporter (Rattus norvegicus, UniProt P31652). In words: Inhibition of SERT in rat brain synaptosomes assessed as reduction in [3H]-5-HT uptake measured after 15 mins by scintillation counting method. It is filed as subcellular. The method in brief:
(§2)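 The 5-HT1A assay used [3H]-8-OH-DPAT displacement on HEK-293 membranes. The 5-HT7 assay used [3H]-LSD displacement on CHO membranes. The SERT assay measured [3H]-5-HT uptake into rat brain synaptosomes.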

Data set [7] deals with T1, 5-hydroxytryptamine receptor 1A. Briefly: Displacement of [3H]8-OH-DPAT from recombinant human 5-HT1A receptor expressed in HEK293 cell membranes measured after 60 mins by scintillation counting method.
Data set [8] concerns the target T3, 5-hydroxytryptamine receptor 7. In words: Displacement of [3H]-LSD from recombinant human 5-HT7 receptor expressed in CHO cell membranes measured after 60 mins by scintillation counting method. The method in brief:
as §2

Data set [9] can be described thus: Half-life in rat liver microsomes at 1 uM in presence of NADPH regenerating system by LC-MS/MS analysis. It is filed as ADME, microsome. A general note: Liver microsomes are a subcellular fraction often used to study metabolism.
Data set [10] is described as follows: Clearance in rat liver microsomes at 1 uM measured after 90 mins in presence of NADPH regenerating system by LC-MS/MS analysis. As to conditions: read-out: CLH. It is filed as ADME, microsome.
In data set [11] the test system is Mus musculus. In words: Antidepressant-like activity in mouse assessed as reduction in immobility time at 20 mg/kg, po administered once daily for 7 days measured last 4 mins of 6 mins test by forced swim test relative to control. It is filed as functional. Further details: scale not given: the % may be the effect or the level left. The method in brief:
(§3)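 Mouse forced swim test. Oral dosing once daily for 7 days at 10, 20 or 40 mg/kg/day. […] Read-out is immobility time. Data given as mean ± SEM, n = 10 per group, tested against vehicle at P<0.05 and P<0.01.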

The test system of data set [12] is Mus musculus. Briefly: Antidepressant-like activity in mouse assessed as reduction in immobility time at 40 mg/kg, po administered once daily for 7 days measured last 4 mins of 6 mins test by forced swim test relative to control. It is filed as functional. The arrangement: scale not given: the % may be the effect or the level left. The method in brief: as §3

The subject of data set [13] is Mus musculus. In words: Antidepressant-like activity in mouse assessed as reduction in immobility time at 10 mg/kg, po administered once daily for 7 days measured last 4 mins of 6 mins test by forced swim test relative to control. Further details: scale not given: the % may be the effect or the level left. It is filed as functional. The method in brief: as §3
Data set [14] relates to Mus musculus. Briefly: Antidepressant-like activity in po dosed mouse assessed as reduction in immobility time administered once daily for 7 days measured last 4 mins of 6 mins test by forced swim test. It is filed as functional, organism-based. The method in brief:
as §3

The target in data set [15] is T5, 5-hydroxytryptamine receptor 1A (Rattus norvegicus, UniProt P19327).
T5 sequence (P19327 whole entry): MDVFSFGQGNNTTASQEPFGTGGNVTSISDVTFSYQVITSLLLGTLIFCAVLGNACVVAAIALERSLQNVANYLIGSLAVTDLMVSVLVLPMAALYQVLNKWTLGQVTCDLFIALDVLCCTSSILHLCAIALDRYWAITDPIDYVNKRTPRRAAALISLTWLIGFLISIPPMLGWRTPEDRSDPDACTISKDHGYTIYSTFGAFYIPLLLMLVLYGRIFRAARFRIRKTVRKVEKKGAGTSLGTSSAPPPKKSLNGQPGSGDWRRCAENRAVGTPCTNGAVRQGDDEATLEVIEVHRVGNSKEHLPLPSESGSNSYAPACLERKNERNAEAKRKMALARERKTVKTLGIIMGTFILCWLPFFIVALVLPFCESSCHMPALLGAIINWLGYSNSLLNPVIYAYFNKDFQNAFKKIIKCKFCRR
In words: Displacement of [3H]8-OH-DPAT from rat cerebral cortex 5-HT1A receptor.

Data set [16] addresses T4, Sodium-dependent serotonin transporter. Briefly: Displacement of [3H]-paroxetine from rat cerebral cortex SERT.

SMILES strings stand for the structures.

T4 sequence (P31652 whole entry): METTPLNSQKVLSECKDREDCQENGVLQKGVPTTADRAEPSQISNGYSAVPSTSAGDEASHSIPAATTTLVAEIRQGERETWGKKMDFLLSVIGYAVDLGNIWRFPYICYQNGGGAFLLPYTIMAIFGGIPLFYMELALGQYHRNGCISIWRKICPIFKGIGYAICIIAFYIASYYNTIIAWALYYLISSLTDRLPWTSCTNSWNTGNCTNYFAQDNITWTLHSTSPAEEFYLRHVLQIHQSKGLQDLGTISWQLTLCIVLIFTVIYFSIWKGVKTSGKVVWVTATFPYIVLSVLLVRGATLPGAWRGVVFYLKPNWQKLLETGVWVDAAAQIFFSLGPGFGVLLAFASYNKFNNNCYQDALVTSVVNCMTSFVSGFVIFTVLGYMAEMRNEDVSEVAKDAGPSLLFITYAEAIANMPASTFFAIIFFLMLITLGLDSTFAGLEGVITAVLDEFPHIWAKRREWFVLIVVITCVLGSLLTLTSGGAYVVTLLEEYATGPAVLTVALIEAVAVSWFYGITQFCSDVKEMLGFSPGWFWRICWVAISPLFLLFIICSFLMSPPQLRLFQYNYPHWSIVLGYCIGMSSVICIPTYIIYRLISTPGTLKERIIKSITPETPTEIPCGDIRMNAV
Sequence of Sodium-dependent serotonin transporter (Rattus norvegicus) (P31652 whole entry): as above
T3 sequence (P34969 whole entry): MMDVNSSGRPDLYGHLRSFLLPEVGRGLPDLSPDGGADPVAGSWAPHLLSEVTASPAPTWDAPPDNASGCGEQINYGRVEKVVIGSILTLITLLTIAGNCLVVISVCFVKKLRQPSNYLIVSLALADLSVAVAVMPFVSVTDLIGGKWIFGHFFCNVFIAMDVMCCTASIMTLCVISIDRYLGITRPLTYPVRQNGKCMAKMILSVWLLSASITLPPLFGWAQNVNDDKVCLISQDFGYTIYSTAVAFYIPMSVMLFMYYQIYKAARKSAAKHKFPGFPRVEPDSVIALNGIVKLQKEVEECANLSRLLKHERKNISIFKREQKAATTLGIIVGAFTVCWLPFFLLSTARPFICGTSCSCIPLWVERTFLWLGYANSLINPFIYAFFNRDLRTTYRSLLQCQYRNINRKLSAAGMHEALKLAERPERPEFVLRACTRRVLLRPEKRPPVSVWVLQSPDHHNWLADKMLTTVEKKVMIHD

As to `COc1ccccc1N1CCN(CCCN2CCOc3ccccc32)CC1`, in data set [1], the affinity, expressed as Ki, was 1.48 nM. Also, the IC50 (as a rule, the midpoint of a concentration-inhibition curve) in [2] is 195 nM.
In the case of `OC(CN1CCN(c2ccccc2)CC1)c1ccc(Cl)c(Cl)c1` (stereo not drawn), the inhibition (in general, the drop in the measured response relative to a control, in per cent) in data set [3] worked out at 112%; in data set [4] it was 98.5%; in data set [5] it was 99.8%. The IC50 in data set [6] was found to be 340 nM. The Ki (usually the dissociation constant of the complex between target and ligand, obtained from inhibition or displacement) in [7] came out at 2.4 nM; in data set [8], 3.2 nM. In addition, the half-life (in general, the time in which the quantity being followed falls by half) at 1 µM in data set [9] came out at 6.1 min. The microsomal CLint at 1 µM in [10] came out at 226 µL/min/mg. Further, the Activity is 26% in data set [11], 30% in [12], 16% in [13] and “Dose-dependent effect” in data set [14].
`Cc1cccc(-c2ccccc2N2CCN(CCc3ccc(Cl)c(Cl)c3)CC2)c1`: the inhibition in data set [3] was 72.3%; in data set [4] it was 98.4%; in data set [5], 94.7%.
Take `Clc1ccc(CCN2CCN(c3nsc4ccccc34)CC2)cc1Cl`: the figures for the inhibition in data set [3], in data set [4] and in [5] were 102%, 98.7% and 96%, respectively. Moreover, the IC50 in data set [6] is 100 nM. For the same compound, the Ki was 0.84 nM in data set [7] and 12 nM in [8]. Further, in data set [9], the half-life at 1 µM was found to be 5.3 min. Moreover, in data set [10], the microsomal CLint at 1 µM turned out to be 262 µL/min/mg. In addition, the Activity in [11] was 21%; in data set [12], 45%; in [13] it was 17%; in [14] it was “Dose-dependent effect”.
For the compound `Cc1ccccc1-c1ccccc1N1CCN(CCc2ccc(Cl)c(Cl)c2)CC1`, the values for the inhibition in data set [3], in [4] and in data set [5] were 61.6%, 93.9% and 97.3%, respectively.
For the compound `Cc1ccc(-c2ccccc2N2CCN(CCc3ccc(Cl)c(Cl)c3)CC2)cc1C`, the inhibition turned out to be 17.6% in data set [3], 96.8% in data set [4] and 93.2% in data set [5].
For the compound `Fc1ccc(-c2ccccc2N2CCN(CCc3ccc(Cl)c(Cl)c3)CC2)cc1`, the inhibition in data set [3] was 92.1%; in data set [4] it was 98.8%; in data set [5] it was 96.7%. The IC50 in data set [6] is 950 nM.
Take `Cc1ccc(Sc2ccccc2N2CCNCC2)c(C)c1` [VORTIOXETINE]: the IC50 in [6] was found to be 2.9 nM. Further, the Ki in data set [8] turned out to be 26 nM. In addition, the half-life at 1 µM in data set [9] was found to be 9 min. The microsomal CLint at 1 µM in data set [10] came out at 153 µL/min/mg. For the same compound, the Activity in data set [11] was 34 - 35%.
As to `Oc1ccccc1N1CCN(CCC(O)c2ccc(Cl)c(Cl)c2)CC1` (stereo not drawn), the inhibition in data set [3] was 84.9%; in data set [4], 99.4%; in data set [5], 102%.
In the case of `Fc1cccc(-c2ccccc2N2CCN(CCc3ccc(Cl)c(Cl)c3)CC2)c1`, the inhibition was 97.2% in data set [3], 99.7% in [4] and 96.4% in [5]. In addition, in data set [6], the IC50 stood at 880 nM.
For the compound `Cc1ccc(-c2ccccc2N2CCN(CCc3ccc(Cl)c(Cl)c3)CC2)c(C)c1`, the inhibition in data set [3] came out at 31.5%; in [4] it was 83.2%; in data set [5] it was 93.5%.
Take `Cc1ccc(-c2ccccc2N2CCN(CCc3ccc(Cl)c(Cl)c3)CC2)cc1`: the inhibition in data set [3] was determined as 65.8%; in data set [4], 99.5%; in data set [5] it was 98.1%.
On the same counts, the results for `CSc1ccccc1N1CCN(CCC(O)c2ccc(Cl)c(Cl)c2)CC1` (stereo not drawn) are 89%, 99.9% and 101%.
As for `OC(CCN1CCN(c2ccccc2-c2ccccc2)CC1)c1ccc(Cl)c(Cl)c1` (stereo not drawn), the values for the inhibition in [3], in data set [4] and in data set [5] were 98.9%, 98.9% and 102%, respectively. In addition, the IC50 in [6] came to 590 nM.
`COc1ccccc1N1CCN(CCC(O)c2csc3ccc(F)cc23)CC1` (stereo not drawn): the inhibitory constant (Ki) in [15] was 2.3 nM; in [16], 12 nM.
For the compound `COc1ccc2[nH]c([S+]([O-])Cc3ncc(C)c(OC)c3C)nc2c1` (stereo not drawn) [OMEPRAZOLE], the half-life at 1 µM in [9] came to 8.5 min. In addition, the microsomal CLint at 1 µM in data set [10] amounted to 163 µL/min/mg.
For the compound `COc1ccccc1N1CCN(CCC(O)c2ccc(Cl)c(Cl)c2)CC1` (stereo not drawn), the inhibition in data set [3] amounted to 88.8%; in data set [4], 99.3%; in [5], 101%.
Regarding `COc1ccc(-c2ccccc2N2CCN(CCc3ccc(Cl)c(Cl)c3)CC2)cc1`, the inhibition in data set [3] is 66.1%; in [4], 98.7%; in [5] it was 97.5%.
With `Clc1ccc(CCN2CCN(c3ccccc3-c3ccccc3)CC2)cc1Cl`, the inhibition in [3] was 104%; in [4] it was 97.8%; in data set [5], 101%. In addition, in [6], the IC50 was 840 nM. Besides, the Ki stood at 6.3 nM in data set [7] and 0.75 nM in [8].
For the compound `OC(CCN1CCN(c2cccc(-c3ccccc3)c2)CC1)c1ccc(Cl)c(Cl)c1` (stereo not drawn), the inhibition in data set [3] is 105%; in [4], 91.5%; in data set [5] it was 69.8%.
